According to paper PMC4832308 (Cancer, 2015):
≈ marks a conversion by molar mass, not a printed value.

Experiments:
[1] = urine pharmacokinetics in patients; conditions: human, in vivo
p4EBP1 [2] = assay: blood biomarker analysis by flow cytometry and PK/PD modeling; type: in vivo, human
How it was run: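 Sodium-heparin patient whole blood, taken predose and 1.5–5 h postdose: 1 h at 37°C, 15-min anti-IgD plus LPS stimulation, lyse/fix, methanol overnight at −80°C, then CD3/CD14/CD20 and phospho-staining and flow cytometry. Bead-calibrated MFI reported as ERF. Baseline-relative change vs plasma drug (chiral LC-MS) was fitted by a direct inhibitory NONMEM model for EC50: p4EBP1 in T cells, pS6RP in B cells and monocytes.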

TUNEL‐positive cells = assay: TUNEL staining of tumor biopsies; type: in vivo, human; conditions: HCC and salivary gland tumor samples after treatment
How it was run: (§1)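 Optional pretreatment and on-treatment (days 15–22) tumor biopsies from 2 patients in the 30-mg/d cohort (HCC and salivary gland tumor). Paraffin-embedded sections were immunostained per antibody (pS6RP, p4EBP1, pAKT, Ki-67) or TUNEL-labelled, then scored by quantitative image analysis.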

p4EBP1 [3] = assay: immuno‐histochemical staining of tumor biopsies; type: in vivo, human; conditions: HCC sample after treatment initiation
How it was run: as §1

[4] = test system: non‐Hodgkin lymphoma cell lines; conditions: cited from earlier work
PC3 prostate cancer = conditions: cited from earlier work

SMILES: CO[C@H]1CC[C@H](N2C(=O)CNc3ncc(-c4ccc(C(C)(C)O)nc4)nc32)CC1 [CC‐223]
- fraction excreted unchanged in urine [1]: < 0.2%
- renal clearance [1]: negligible
- p4EBP1 inhibition in blood cells (p4EBP1 [2]; 30‐, 45‐, and 60‐mg dose levels, 3 hours on treatment): > 40%
- EC50 (p4EBP1 [2]; Homo sapiens, T-cell, read-out: EC50 for p4EBP1 inhibition): 0.113 µg/mL (≈ 0.284 µM)
- TUNEL‐positive cells in tumor biopsies (TUNEL‐positive cells): increase
- p4EBP1 in tumor biopsy (p4EBP1 [3]): inhibition
- activity against non‐Hodgkin lymphoma cell lines [4]: active
- single‐agent activity in xenograft model (PC3 prostate cancer): single‐agent activity
